Test results: ChEMBL document CHEMBL5252514, “Conopeptide-Derived κ-Opioid Agonists (Conorphins): Potent, Selective, and Metabolic Stable Dynorphin A Mimetics with Antinociceptive Properties” (J Med Chem, 2016)
Where a SMILES comes first, the peptide text is derived from it.

Biological target: Kappa-type opioid receptor (Homo sapiens, UniProt P41145)
Assay: Displacement of [3H]U69593 from human kappa opioid receptor expressed in CHO-K1 cells incubated for 1 hr by 1450 microbeta scintillation counter analysis
Type: cell-based
Method in brief: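 Membranes from transiently KOR-transfected CHO-K1 cells (~2 µg/well) used in SPA with 3H-U69,593 (1 nM). Competitor ranged 1 pM–10 µM in 50 mM Tris-HCl pH 7.4, 5 mM MgCl2, 0.1% BSA. Incubated 1 h at room temperature with shaking. Nonspecific binding defined with 10 µM dynorphin A. Sigmoidal dose-response fit; at least three independent experiments in triplicate.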

Sequence of Kappa-type opioid receptor (P41145 whole entry): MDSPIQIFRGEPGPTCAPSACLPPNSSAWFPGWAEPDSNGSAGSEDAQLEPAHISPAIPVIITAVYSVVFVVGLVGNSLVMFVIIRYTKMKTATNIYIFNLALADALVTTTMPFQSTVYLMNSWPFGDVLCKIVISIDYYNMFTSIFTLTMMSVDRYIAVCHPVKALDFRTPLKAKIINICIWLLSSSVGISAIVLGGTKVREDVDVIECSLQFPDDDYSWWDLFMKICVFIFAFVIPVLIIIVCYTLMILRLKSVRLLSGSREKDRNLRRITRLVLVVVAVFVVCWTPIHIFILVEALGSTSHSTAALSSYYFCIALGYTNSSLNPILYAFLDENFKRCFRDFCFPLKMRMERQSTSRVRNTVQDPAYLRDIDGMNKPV

Structure (SMILES)	Ki
N=C(N)NCCC[C@@H](NC(=O)Cc1ccc(F)cc1)C(=O)N[C@H](CCCNC(=N)N)C(=O)N[C@@H](CCC(N)=O)C(=O)N[C@@H](CC1CCCCC1)C(=O)N[C@H]1CSSC[C@@H](C(N)=O)NC1=O	1.2 nM
N=C(N)NCCC[C@@H](NC(=O)Cc1cccc(Br)c1)C(=O)N[C@H](CCCNC(=N)N)C(=O)N[C@@H](CCC(N)=O)C(=O)N[C@@H](CC1CCCCC1)C(=O)N[C@H]1CSSC[C@@H](C(N)=O)NC1=O	1.2 nM
N=C(N)NCCC[C@@H](NC(=O)[C@@H](CCCNC(=N)N)NC(=O)[C@@H]1CCCN1C(=O)c1ccccc1)C(=O)N[C@@H](CCC(N)=O)C(=O)N[C@@H](CC1CCCCC1)C(=O)N1CCSSC[C@@H](C(N)=O)NC(=O)C1	199 nM
N=C(N)NCCC[C@@H](NC(=O)[C@@H](CCCNC(=N)N)NC(=O)[C@@H]1CCCN1C(=O)c1ccccc1)C(=O)N[C@@H](CCC(N)=O)C(=O)N[C@@H](CC1CCCCC1)C(=O)N1C[C@@H]2C[C@H]1C(=O)N[C@H](C(N)=O)CSS2	786 nM
N=C(N)NCCC[C@@H](NC(=O)[C@@H](CCCNC(=N)N)NC(=O)[C@@H]1CCCN1C(=O)c1ccccc1)C(=O)N[C@@H](CC1CCCCC1)C(=O)N[C@H]1CSSCC(C(N)=O)NC1=O (single isomer, unassigned)	60 nM
N=C(N)NCCC[C@@H](NC(=O)[C@@H](CCCNC(=N)N)NC(=O)[C@@H]1CCCN1C(=O)c1ccccc1)C(=O)N[C@@H](CCC(=O)O)C(=O)N[C@@H](CC1CCCCC1)C(=O)N[C@H]1CSSC[C@@H](C(N)=O)NC1=O	19.4 nM
CC[C@H](C)[C@@H]1NC(=O)[C@H](CCC(N)=O)NC(=O)[C@H](CCCNC(=N)N)NC(=O)[C@H](CCCNC(=N)N)NC(=O)[C@@H]2CSSC[C@@H](C(N)=O)NC(=O)[C@H](CSSC[C@H](NC(=O)[C@@H](N)CC(N)=O)C(=O)N2)NC1=O (HELM PEPTIDE1{N.C.C.R.R.Q.I.C.C.[am]}$PEPTIDE1,PEPTIDE1,2:R3-8:R3|PEPTIDE1,PEPTIDE1,3:R3-9:R3$$$V2.0)	1470 nM
N=C(N)NCCC[C@@H](NC(=O)c1cccc(Cl)c1)C(=O)N[C@H](CCCNC(=N)N)C(=O)N[C@@H](CCC(N)=O)C(=O)N[C@@H](CC1CCCCC1)C(=O)N[C@H]1CSSC[C@@H](C(N)=O)NC1=O	6.7 nM
CC[C@H](C)[C@H](NC(=O)[C@H](C)NC(=O)[C@H](CCCNC(=N)N)NC(=O)[C@H](CCCNC(=N)N)NC(=O)[C@@H]1CSSC[C@H](NC(=O)[C@@H](N)CC(N)=O)C(=O)N1)C(=O)N[C@H]1CSSC[C@@H](C(N)=O)NC1=O (HELM PEPTIDE1{N.C.C.R.R.A.I.C.C.[am]}$PEPTIDE1,PEPTIDE1,2:R3-3:R3|PEPTIDE1,PEPTIDE1,8:R3-9:R3$$$V2.0)	133 nM
N=C(N)NCCC[C@@H](NC(=O)[C@@H](CCCNC(=N)N)NC(=O)[C@@H]1CCCN1C(=O)c1ccccc1)C(=O)N[C@@H](CCC(N)=O)C(=O)N[C@@H](CC1CCCCC1)C(=O)N[C@H]1CSSCCN(CC(N)=O)C1=O	465 nM
N=C(N)NCCC[C@@H](NC(=O)[C@@H]1CCC(=O)N1)C(=O)N[C@H](CCCNC(=N)N)C(=O)N[C@@H](CCC(N)=O)C(=O)N[C@@H](CC1CCCCC1)C(=O)N[C@H]1CCSSC[C@@H](C(N)=O)NC1=O	783 nM
CC[C@H](C)[C@H](NC(=O)[C@H](CCC(N)=O)NC(=O)[C@H](Cc1c[nH]cn1)NC(=O)[C@H](CCCNC(=N)N)NC(=O)[C@@H]1CSSC[C@H](NC(=O)[C@@H](N)CC(N)=O)C(=O)N1)C(=O)N[C@H]1CSSC[C@@H](C(N)=O)NC1=O (HELM PEPTIDE1{N.C.C.R.H.Q.I.C.C.[am]}$PEPTIDE1,PEPTIDE1,2:R3-3:R3|PEPTIDE1,PEPTIDE1,8:R3-9:R3$$$V2.0)	85 nM
N=C(N)NCCC[C@@H](NC(=O)[C@@H](CCCNC(=N)N)NC(=O)[C@@H]1CCCN1C(=O)c1ccccc1)C(=O)N[C@@H](CC(N)=O)C(=O)N[C@@H](CC1CCCCC1)C(=O)N[C@H]1CSSC[C@@H](C(N)=O)NC1=O	0.61 nM
CC[C@H](C)[C@H](NC(=O)[C@H](CCC(N)=O)NC(=O)[C@H](CCCNC(=N)N)NC(=O)[C@H](Cc1c[nH]cn1)NC(=O)[C@@H]1CSSC[C@H](NC(=O)[C@@H](N)CC(N)=O)C(=O)N1)C(=O)N[C@H]1CSSC[C@@H](C(N)=O)NC1=O (HELM PEPTIDE1{N.C.C.H.R.Q.I.C.C.[am]}$PEPTIDE1,PEPTIDE1,2:R3-3:R3|PEPTIDE1,PEPTIDE1,8:R3-9:R3$$$V2.0)	137 nM
N=C(N)NCCC[C@H](NC(=O)[C@H](CCCNC(=N)N)NC(=O)[C@@H]1CSSC[C@H](NC(=O)[C@@H](N)CC(N)=O)C(=O)N1)C(=O)N[C@@H](CCC(N)=O)C(=O)N[C@@H](Cc1ccccc1)C(=O)N[C@H]1CSSC[C@@H](C(N)=O)NC1=O (HELM PEPTIDE1{N.C.C.R.R.Q.F.C.C.[am]}$PEPTIDE1,PEPTIDE1,2:R3-3:R3|PEPTIDE1,PEPTIDE1,8:R3-9:R3$$$V2.0)	28 nM
CC[C@H](C)[C@H](NC(=O)[C@H](CCC(N)=O)NC(=O)[C@H](CCCNC(=N)N)NC(=O)[C@H](CCCNC(N)=O)NC(=O)[C@@H]1CSSC[C@H](NC(=O)[C@@H](N)CC(N)=O)C(=O)N1)C(=O)N[C@H]1CSSC[C@@H](C(N)=O)NC1=O (HELM PEPTIDE1{N.C.C.[Cit].R.Q.I.C.C.[am]}$PEPTIDE1,PEPTIDE1,2:R3-3:R3|PEPTIDE1,PEPTIDE1,8:R3-9:R3$$$V2.0)	218 nM

Structure (SMILES)	Ki
N=C(N)NCCC[C@@H](NC(=O)[C@@H](CCCNC(=N)N)NC(=O)[C@@H]1CCCN1C(=O)c1ccc([N+](=O)[O-])cc1)C(=O)N[C@@H](CCC(N)=O)C(=O)N[C@@H](CS)C(=O)N[C@@H](CC1CCCCC1)C(=O)N[C@H]1CSSC[C@@H](C(N)=O)NC1=O	2.2 nM
CC(C)C[C@H](NC(=O)[C@@H](CCCNC(=N)N)NC(=O)[C@@H](CCCNC(=N)N)NC(=O)[C@@H]1CCCN1C(=O)c1ccccc1)C(=O)N[C@@H](CC1CCCCC1)C(=O)N[C@H]1CSSC[C@@H](C(N)=O)NC1=O	1.4 nM
N=C(N)NCCC[C@@H](NC(=O)[C@@H](CCCNC(=N)N)NC(=O)[C@@H]1CCCN1C(=O)c1ccccc1)C(=O)N[C@@H](CO)C(=O)N[C@@H](CC1CCCCC1)C(=O)N[C@H]1CSSC[C@@H](C(N)=O)NC1=O	0.42 nM
N=C(N)NCCC[C@@H](NC(=O)[C@@H](CCCNC(=N)N)NC(=O)[C@@H]1CCCN1C(=O)c1ccccc1)C(=O)N[C@@H](CCC(N)=O)C(=O)N[C@@H](CC1CCCCC1)C(N)=O	22500 nM
N=C(N)NCCC[C@@H](NC(=O)[C@@H](CCCNC(=N)N)NC(=O)[C@@H]1CCCN1C(=O)c1ccccc1)C(=O)N[C@@H](CCC(N)=O)C(=O)N[C@@H](CC1CCCCC1)C(=O)N[C@H]1CSS[C@H]2C[C@@H](C(N)=O)N(C2)C1=O	208 nM
CC[C@H](C)[C@@H]1NC(=O)[C@H](CCC(N)=O)NC(=O)[C@H](CCCNC(=N)N)NC(=O)[C@H](CCCNC(=N)N)NC(=O)[C@@H]2CSSC[C@H](NC1=O)C(=O)N[C@H](C(N)=O)CSSC[C@H](NC(=O)[C@@H](N)CC(N)=O)C(=O)N2 (HELM PEPTIDE1{N.C.C.R.R.Q.I.C.C.[am]}$PEPTIDE1,PEPTIDE1,2:R3-9:R3|PEPTIDE1,PEPTIDE1,3:R3-8:R3$$$V2.0)	580 nM
N=C(N)NCCC[C@@H](NC(=O)c1ccc(F)cc1)C(=O)N[C@H](CCCNC(=N)N)C(=O)N[C@@H](CCC(N)=O)C(=O)N[C@@H](CC1CCCCC1)C(=O)N[C@H]1CSSC[C@@H](C(N)=O)NC1=O	5.4 nM
CC[C@H](C)[C@H](NC(=O)[C@H](CCC(N)=O)NC(=O)[C@H](CCCCN)NC(=O)[C@H](CCCNC(=N)N)NC(=O)[C@@H]1CSSC[C@H](NC(=O)[C@@H](N)CC(N)=O)C(=O)N1)C(=O)N[C@H]1CSSC[C@@H](C(N)=O)NC1=O (HELM PEPTIDE1{N.C.C.R.K.Q.I.C.C.[am]}$PEPTIDE1,PEPTIDE1,2:R3-3:R3|PEPTIDE1,PEPTIDE1,8:R3-9:R3$$$V2.0)	208 nM
CC[C@H](C)[C@H](NC(=O)[C@H](CCC(N)=O)NC(=O)[C@H](CCCNC(=N)N)NC(=O)[C@H](CCCNC(=N)N)NC(=O)[C@@H]1CSSC[C@H](NC(=O)[C@@H](N)Cc2ccc(O)cc2)C(=O)N1)C(=O)N[C@H]1CSSC[C@@H](C(N)=O)NC1=O (HELM PEPTIDE1{Y.C.C.R.R.Q.I.C.C.[am]}$PEPTIDE1,PEPTIDE1,2:R3-3:R3|PEPTIDE1,PEPTIDE1,8:R3-9:R3$$$V2.0)	40.3 nM
CC[C@H](C)[C@H](NC(=O)[C@H](CCC(N)=O)NC(=O)[C@H](CCCNC(=N)N)NC(=O)[C@H](CCCNC(=N)N)NC(=O)[C@@H]1CSSC[C@H](NC(=O)[C@@H](N)CC(N)=O)C(=O)N1)C(N)=O (HELM PEPTIDE1{N.C.C.R.R.Q.I.[am]}$PEPTIDE1,PEPTIDE1,2:R3-3:R3$$$V2.0)	14700 nM
N=C(N)NCCC[C@@H](NC(=O)[C@@H](CCCNC(=N)N)NC(=O)[C@@H]1CCCN1C(=O)c1ccccc1)C(=O)N[C@@H](CCC(N)=O)C(=O)N[C@@H](CC1CCCCC1)C(=O)N[C@H]1CSSC[C@@H](C(=O)O)NC1=O	2140 nM
CN(C(=O)[C@H](CC1CCCCC1)NC(=O)[C@H](CCC(N)=O)NC(=O)[C@@H](CCCNC(=N)N)NC(=O)[C@@H](CCCNC(=N)N)NC(=O)[C@@H]1CCCN1C(=O)c1ccccc1)[C@H]1CSSC[C@@H](C(N)=O)NC1=O	15 nM
N=C(N)NCCC[C@@H](NC(=O)[C@@H](CCCNC(=N)N)NC(=O)[C@@H]1CCCN1C(=O)c1ccccc1)C(=O)N[C@@H](CCC(N)=O)C(=O)N[C@@H](CC1CCCCC1)C(=O)N[C@H]1CSCSC[C@@H](C(N)=O)NC1=O	15.8 nM
N=C(N)NCCC[C@@H](NC(=O)[C@@H]1CCC(=O)N1)C(=O)N[C@H](CCCNC(=N)N)C(=O)N[C@@H](CCC(N)=O)C(=O)N[C@@H](CC1CCCCC1)C(=O)N[C@H]1CCSSCC[C@@H](C(N)=O)NC1=O	241 nM
N=C(N)NCCC[C@@H](NC(=O)[C@@H](CCCNC(=N)N)NC(=O)[C@@H]1CCCN1C(=O)c1ccccc1)C(=O)N[C@@H](CC(=O)O)C(=O)N[C@@H](CC1CCCCC1)C(=O)N[C@H]1CSSC[C@@H](C(N)=O)NC1=O	10.2 nM
N=C(N)NCCC[C@H](NC(=O)[C@@H]1CCC(=O)N1)C(=O)N[C@@H](CCCNC(=N)N)C(=O)N[C@@H](CCC(N)=O)C(=O)N[C@@H](CC1CCCCC1)C(=O)N[C@H]1CCCCN(CC(N)=O)C1=O (HELM PEPTIDE1{[Glp].R.R.Q.[Cha].[NC(=O)CN1CCCC[C@H](N[*:1])C1=O]}$$$$V2.0)	12900 nM
